Reference: ChEMBL document CHEMBL1136016, “Synthesis, biological activity, and molecular modeling investigation of new pyrazolo[4,3-e]-1,2,4-triazolo[1,5-c]pyrimidine derivatives as human A(3) adenosine receptor antagonists” (J Med Chem, 2002)

How the values were obtained:
[1] = molecular target: Adenosine receptors; A2b & A3 (Homo sapiens) (UniProt P29275+P0DMS8); assay: Selectivity ratio (h2B/hA3); type: protein assay
Adenosine receptor A2b [2] = molecular target: T1, Adenosine receptor A2b (Homo sapiens, UniProt P29275); assay: Displacement of [3H]DPCPX from human Adenosine A2B receptor expressed in HEK293 cells; range 116-134; type: cell-based
T1 sequence (P29275 whole entry): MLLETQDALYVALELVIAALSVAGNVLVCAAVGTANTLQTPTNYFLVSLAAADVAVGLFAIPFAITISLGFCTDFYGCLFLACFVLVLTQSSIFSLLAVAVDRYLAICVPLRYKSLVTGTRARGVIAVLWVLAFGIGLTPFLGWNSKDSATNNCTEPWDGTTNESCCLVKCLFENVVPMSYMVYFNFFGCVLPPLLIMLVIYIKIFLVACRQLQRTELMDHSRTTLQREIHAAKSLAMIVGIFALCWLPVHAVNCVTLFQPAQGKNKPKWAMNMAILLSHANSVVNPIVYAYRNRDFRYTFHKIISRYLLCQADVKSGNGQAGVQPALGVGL
How it was run: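 Membranes from HEK-293 cells with human recombinant A2B receptor. Incubation 60 min at 25 °C in 50 mM Tris HCl, 10 mM MgCl2, 1 mM EDTA, 0.1 mM benzamidine, pH 7.4, with 2 IU/mL adenosine deaminase and 40 nM [3H]DPCPX. At least six to eight test concentrations. Nonspecific binding defined with NECA. n = 3-6.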

Adenosine receptor A2a [3] = molecular target: T2, Adenosine receptor A2a (Homo sapiens, UniProt P29274); assay: Displacement of [3H]SCH-58261 from human Adenosine A2A receptor expressed in HEK293 cells; range 71-111; type: cell-based
Adenosine receptor A1 [4] = molecular target: T3, Adenosine receptor A1 (Homo sapiens, UniProt P30542); assay: Displacement of [3H]DPCPX from human Adenosine A1 receptor expressed in CHO cells; range 156-258; type: cell-based
T3 sequence (P30542 whole entry): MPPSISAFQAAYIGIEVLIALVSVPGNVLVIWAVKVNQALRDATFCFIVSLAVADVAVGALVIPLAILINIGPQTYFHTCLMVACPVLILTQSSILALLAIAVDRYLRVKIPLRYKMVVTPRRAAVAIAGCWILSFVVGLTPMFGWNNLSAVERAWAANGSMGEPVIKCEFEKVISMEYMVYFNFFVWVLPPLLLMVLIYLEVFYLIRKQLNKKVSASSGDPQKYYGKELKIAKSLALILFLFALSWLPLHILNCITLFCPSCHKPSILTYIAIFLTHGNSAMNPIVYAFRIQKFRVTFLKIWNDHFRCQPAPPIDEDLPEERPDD

Adenosine receptor A3 [5] = molecular target: T4, Adenosine receptor A3 (Homo sapiens, UniProt P0DMS8); assay: biochemical
T4 sequence (P0DMS8 whole entry): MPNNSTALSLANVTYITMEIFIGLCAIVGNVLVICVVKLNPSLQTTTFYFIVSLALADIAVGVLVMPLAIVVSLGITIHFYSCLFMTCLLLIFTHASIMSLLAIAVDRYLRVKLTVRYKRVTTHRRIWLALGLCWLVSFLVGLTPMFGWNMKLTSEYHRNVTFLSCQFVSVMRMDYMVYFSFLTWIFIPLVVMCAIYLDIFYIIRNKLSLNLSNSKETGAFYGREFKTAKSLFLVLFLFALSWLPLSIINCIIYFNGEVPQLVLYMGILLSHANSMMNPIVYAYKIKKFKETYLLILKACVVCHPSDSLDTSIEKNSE

[6] = molecular target: Adenosine receptors; A1 & A3 (Homo sapiens) (UniProt P30542+P0DMS8); assay: Selectivity ratio (hA1/hA3); type: protein assay
Adenosine receptor A2a [7] = molecular target: T2, Adenosine receptor A2a; assay: Displacement of [3H]SCH-58261 from human Adenosine A2A receptor expressed in HEK293 cells; range 140-186; type: cell-based
Adenosine receptor A3 [8] = molecular target: T4, Adenosine receptor A3; assay: Displacement of [3H]MRE3008-F20 from human Adenosine A3 receptor expressed in HEK cells; range 0.71-0.91; type: cell-based, HEK293
Adenosine receptor A3 [9] = molecular target: T4, Adenosine receptor A3; assay: Inhibition of IB-MECA agonist-mediated cAMP production in CHO cell membranes expressing human Adenosine A3 receptor; range 5.5-10.9; type: functional, cell-based
How it was run: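 Human A3-CHO membranes (in 50 mM Tris HCl, 10 mM MgCl2, 1 mM EDTA, pH 7.4) were preincubated for 10 min at 37 °C with 5 µM GTP, 0.5 mM Ro 20-1724 and 2.0 IU/mL adenosine deaminase. IB-MECA (100 nM) or antagonist was then added with 1 mM ATP and forskolin for 10 min. The reaction was stopped by 2 min boiling. cAMP was measured by [3H]cAMP competitive protein binding using beef adrenal binding protein, 150 min at 4 °C.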

Adenosine receptor A2b [10] = molecular target: T1, Adenosine receptor A2b; assay: Displacement of [3H]DPCPX from human Adenosine A2B receptor expressed in HEK293 cells; range 213-296; type: cell-based
How it was run: (§1)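 Competition binding on membranes of HEK-293 cells carrying recombinant human A2B receptor. Incubation 60 min at 25 °C in 50 mM Tris HCl pH 7.4 with 10 mM MgCl2, 1 mM EDTA, 0.1 mM benzamidine and 2 IU/mL adenosine deaminase. Radioligand 40 nM [3H]DPCPX, at least six to eight test concentrations. NECA defined nonspecific binding. Bound ligand separated on glass-fibre filters and counted; n = 3-6.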

Adenosine receptor A1 [11] = molecular target: T3, Adenosine receptor A1; assay: Displacement of [3H]DPCPX from human Adenosine A1 receptor expressed in CHO cells; range 406-616; type: cell-based
Adenosine receptor A1 [12] = molecular target: T3, Adenosine receptor A1; assay: Displacement of [3H]DPCPX from human Adenosine A1 receptor expressed in CHO cells; range 245-370; type: cell-based
Adenosine receptor A3 [13] = molecular target: T4, Adenosine receptor A3; assay: Displacement of [3H]MRE3008-F20 from human Adenosine A3 receptor expressed in HEK cells; range 0.61-0.83; type: cell-based, HEK293
Adenosine receptor A2a [14] = molecular target: T2, Adenosine receptor A2a; assay: Displacement of [3H]SCH-58261 from human Adenosine A2A receptor expressed in HEK293 cells; range 103-142; type: cell-based
Adenosine receptor A2b [15] = molecular target: T1, Adenosine receptor A2b; assay: Displacement of [3H]DPCPX from human Adenosine A2B receptor expressed in HEK293 cells; range 49-77; type: cell-based; how it was run: as §1
Adenosine receptor A2b [16] = molecular target: T1, Adenosine receptor A2b; assay: Displacement of [3H]DPCPX from human Adenosine A2B receptor expressed in HEK293 cells; range 115-161; type: cell-based
How it was run: (§2)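 HEK-293 membranes expressing the human receptor were incubated 60 min at 25 °C. Six to eight test concentrations were used. Nonspecific binding was set with NECA. n = 3-6.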

Adenosine receptor A1 [17] = molecular target: T3, Adenosine receptor A1; assay: Displacement of [3H]DPCPX from human Adenosine A1 receptor expressed in CHO cells; range 330-478; type: cell-based
How it was run: (§3)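 Human recombinant A1 receptor in CHO cell membranes, resuspended in 50 mM Tris HCl pH 7.4. Displacement run 120 min at 25 °C with 1 nM [3H]DPCPX, 50 µg protein per assay, and at least six to eight test concentrations. Nonspecific binding defined with CHA. Bound and free separated on glass-fiber filters; filter radioactivity counted. n = 3-6.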

Adenosine receptor A3 [18] = molecular target: T4, Adenosine receptor A3; assay: biochemical; remark: listed apart in the source
Adenosine receptor A2a [19] = molecular target: T2, Adenosine receptor A2a; assay: Displacement of [3H]SCH-58261 from human Adenosine A2A receptor expressed in HEK293 cells; range 24-48; type: cell-based
Adenosine receptor A2a [20] = molecular target: T2, Adenosine receptor A2a; assay: Displacement of [3H]SCH-58261 from human Adenosine A2A receptor expressed in HEK293 cells; range 51-55; type: cell-based
Adenosine receptor A2b [21] = molecular target: T1, Adenosine receptor A2b; assay: Displacement of [3H]DPCPX from human Adenosine A2B receptor expressed in HEK293 cells; range 178-310; type: cell-based; how it was run: as §2
Adenosine receptor A3 [22] = molecular target: T4, Adenosine receptor A3; assay: biochemical; remark: listed apart in the source
Adenosine receptor A1 [23] = molecular target: T3, Adenosine receptor A1; assay: Displacement of [3H]DPCPX from human Adenosine A1 receptor expressed in CHO cells; range 346-586; type: cell-based; how it was run: as §3
Adenosine receptor A3 [24] = molecular target: T4, Adenosine receptor A3; assay: Displacement of [3H]MRE3008-F20 binding at human Adenosine A3 receptor expressed in HEK cells; range 0.76-0.98; type: cell-based, HEK293
Adenosine receptor A2a [25] = molecular target: T2, Adenosine receptor A2a; assay: Displacement of [3H]SCH-58261 from human Adenosine A2A receptor expressed in HEK293 cells; range 83-120; type: cell-based
Adenosine receptor A1 [26] = molecular target: T3, Adenosine receptor A1; assay: Displacement of [3H]DPCPX from human Adenosine A1 receptor expressed in CHO cells; range 245-319; type: cell-based
Adenosine receptor A2b [27] = molecular target: T1, Adenosine receptor A2b; assay: Displacement of [3H]DPCPX from human Adenosine A2B receptor expressed in HEK293 cells; range 65-94; type: cell-based; how it was run: as §1

T2 sequence (P29274 whole entry): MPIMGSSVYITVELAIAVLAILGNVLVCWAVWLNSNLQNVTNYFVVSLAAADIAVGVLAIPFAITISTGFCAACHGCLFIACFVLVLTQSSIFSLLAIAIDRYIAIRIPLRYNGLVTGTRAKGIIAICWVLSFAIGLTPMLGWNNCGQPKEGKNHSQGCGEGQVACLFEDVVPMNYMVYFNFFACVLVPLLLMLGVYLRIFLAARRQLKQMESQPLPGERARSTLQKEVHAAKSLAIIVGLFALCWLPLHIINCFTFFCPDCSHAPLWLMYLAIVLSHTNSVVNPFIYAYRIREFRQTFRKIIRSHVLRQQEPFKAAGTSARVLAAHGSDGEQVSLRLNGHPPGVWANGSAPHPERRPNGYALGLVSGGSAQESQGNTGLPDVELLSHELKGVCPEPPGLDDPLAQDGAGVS

`CCCCn1cc2c(nc(NC(=O)Nc3ccccc3OC)n3nc(-c4ccco4)nc23)n1` was tested, and the Ratio [1] was 219, the Ki (Adenosine receptor A2b [2]) was 125 nM and the Ki (Adenosine receptor A2a [3]) was 91 nM. It also gave a Ki (Adenosine receptor A1 [4]) of 200 nM, a Ki (Adenosine receptor A3 [5]) of 0.57 nM and a Ratio [6] of 351.

`COc1cccc(NC(=O)Nc2nc3nn(C)cc3c3nc(-c4ccco4)nn23)c1` was tested, and the Ratio [1] was 313, the Ki (Adenosine receptor A2a [7]) was 160 nM and the Ki (Adenosine receptor A3 [8]) was 0.8 nM. The IC50 (Adenosine receptor A3 [9]) was 7.8 nM, the Ki (Adenosine receptor A2b [10]) was 251 nM and the Ratio [6] was 625. The Ki (Adenosine receptor A1 [11]) was 500 nM.

`CCCn1cc2c(nc(NC(=O)Nc3ccccc3Cl)n3nc(-c4ccco4)nc23)n1` was tested, and the Ki (Adenosine receptor A1 [12]) was 300 nM, the Ki (Adenosine receptor A3 [13]) was 0.71 nM and the Ratio [1] was 86. It also gave a Ki (Adenosine receptor A2a [14]) of 121 nM, a Ratio [6] of 423 and a Ki (Adenosine receptor A2b [15]) of 61 nM.

`CCCn1cc2c(nc(NC(=O)Nc3ccc(C(F)(F)F)cc3)n3nc(-c4ccco4)nc23)n1` gave a Ratio [1] of 267, a Ki (Adenosine receptor A2b [16]) of 136 nM and a Ki (Adenosine receptor A1 [17]) of 400 nM. The Ki (Adenosine receptor A3 [18]) was 0.51 nM, the Ki (Adenosine receptor A2a [19]) was 34 nM and the Ratio [6] was 784.

`CCn1cc2c(nc(NC(=O)Nc3ccc(C(F)(F)F)cc3)n3nc(-c4ccco4)nc23)n1` showed a Ki (Adenosine receptor A2a [20]) of 53 nM, a Ratio [1] of 242 and a Ki (Adenosine receptor A2b [21]) of 235 nM. The Ki (Adenosine receptor A3 [22]) was 0.97 nM, the Ratio [6] was 464 and the Ki (Adenosine receptor A1 [23]) was 450 nM.

For `CCCCn1cc2c(nc(NC(=O)Nc3ccccc3Cl)n3nc(-c4ccco4)nc23)n1`, the Ratio [1] was 91, the Ki (Adenosine receptor A3 [24]) was 0.86 nM and the Ki (Adenosine receptor A2a [25]) was 100 nM. For the same molecule, the Ratio [6] was 326, the Ki (Adenosine receptor A1 [26]) was 280 nM and the Ki (Adenosine receptor A2b [27]) was 78 nM.
